FN deposition inh – fibronectin deposition inhibition; AH1F fibroblasts, Alexa488-fibronectin deposition fluorescence, overnight; 350,000 compounds, 0.086% hits; inhibition, % at 12.6 µM;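 active = mean inhibition across replicates of 30% or more, regardless of how many single replicates reach that level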;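 also: positive control wells lacked labelled fibronectin entirely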
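Material: AH1F fibroblast monolayer depositing Alexa488-labelled fibronectin into matrix | Input: 10000 AH1F cells/well | Medium: DMEM plus 2% serum, read in PBS | Reagent: Alexa488-fibronectin, 24 nM final in well | Compound dosing: One dose per compound, pinned | Schedule: 1 h adhesion, overnight exposure | Measured by: Fluorescence at 485 nm excitation, 525 nm emission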
Env fusion inh – inhibitors of HIV Env-mediated cell fusion | HeLa-JRFL Env/CEM21 cell fusion, luciferase | inhibition, % at 12.3 µM | 360,000 compounds, 1.1% hits;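 active = mean replicate inhibition score of at least 50 and every replicate individually at or above 50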;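 also: 0% = plate neutral controls and 100% = maraviroc near 300 nM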
Vif imaging – inhibitors of HIV Vif. AID 602346. inhibition, % at 7.49 µM. 340,000 compounds, 0.35% hits. HEK293T cells, Vif self-association by quenched fluorescence, imaging, 24 h; in the data active = inhibition above about 50%, passing the limit was not always enough
S100A4 inh HTS – inhibitors of human S100A4 binding to myosin IIA peptide; AID 652163; P26447; inhibition, % at 10.7 µM; 360,000 compounds, 0.14% hits; S100A4/TAMRA-MyoIIA peptide fluorescence polarization;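 active = mean inhibition of at least 70% across replicates, with every replicate also reaching that level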
Target sequence (P26447 whole entry, looked up): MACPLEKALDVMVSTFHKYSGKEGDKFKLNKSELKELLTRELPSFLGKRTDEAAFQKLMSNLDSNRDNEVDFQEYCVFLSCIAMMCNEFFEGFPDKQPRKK
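Material: S100A4 monomer (human). Medium: Calcium-containing HEPES buffer, pH 7.2. Probe or stimulus: labelled myosin peptide probe, 5 nM. Compound dosing: one concentration per compound. Timing: polarization read 5 min after assay mix addition, stable 5–60 min. Benchmarks: DMSO as neutral control, TFP as positive control.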
miR-122 sensor – miR-122 inhibition in Huh7 cells; Huh7 miR-122 Renilla luciferase sensor, 48 h; neutral wells = 0, positive control = 100; activation (reporter increase), % at 12.5 µM; 340,000 compounds, 0.3% hits; AID 602342;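 active = mean replicate activation score at least 90 and every replicate individually at or above 90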;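 also: higher luciferase means less miR-122 activity so hits act as miR-122 inhibitors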
Ecoli rRNA inh – inhibits bacterial ribosomal RNA function over humanized ribosomes | 350,000 compounds, 1.6% hits | AID 720706 | E. coli WT GFP vs humanized-ribosome RFP mutants, fluorescence, 24 h; active compounds read low; DMSO median 0, no signal -100 | GFP signal change (wild-type ribosome), % (concentration not given with the values);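 active = significant combined selectivity score with lowered wild-type GFP, culture density cut under 30%, mutant RFP and density less affected; inactive = any of these conditions unmet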
Numbers without * were called inactive; . = no result shown; [ ] = dose if it differs, or a comment. Most compounds without a hit are left out; they make up all but 2.6% or so of the library.

SMILES	FN deposition inh	Env fusion inh	Vif imaging	S100A4 inh HTS	miR-122 sensor	Ecoli rRNA inh
CCOC(=O)Cc1csc(NC(=O)c2cc(C)cc(C)c2)n1	.	0	-11	-3	5	-25*
C=CCOC(=O)[C@H]1[C@@H]2C(=O)O[C@@H](c3ccccc3)[C@@H](c3ccccc3)N2[C@@H](c2ccc(OCCOC(=O)[C@@H]3C[C@@H]4C(=O)N[C@@H](CC(C)C)C(=O)N4[C@@H]3c3ccc(O)cc3)cc2)[C@]12C(=O)Nc1ccc(I)cc12	.	-2[16.7 µM]	.	-9	.	.
C[C@@H]1CN([C@@H](C)CO)C(=O)c2c(c3ccccc3n2C)-c2ccccc2CO[C@@H]1CN(C)CC1CCCCC1	-12	.	.	20	.	0
O=C(Nc1ccccc1)[C@H]1[C@H](CO)[C@H]2Cn3c(cccc3=O)[C@H]2N1CC1CCOCC1	.	.	.	.	.	3
CO[C@H]1CN(C)C(=O)c2ccc(NS(C)(=O)=O)cc2OC[C@H](C)N(Cc2cncnc2)C[C@H]1C	1	-13[16.7 µM]	.	7	-13[16.7 µM]	2
Oc1ccc(C[C@H]2CNC(=S)N2C[C@H]2CCCN2C[C@H](Cc2ccccc2)N2C[C@H](Cc3ccccc3)N(CC3CCCCC3)C2=S)cc1	1	82*	.	-4	.	5
COc1ccc2c3c([nH]c2c1)[C@@H](CO)N(Cc1ccccc1)CC31CN(C(=O)NC(C)C)C1	.	.	.	58	.	4
CC(C)(C)c1ccc(OCC(=O)NCC(c2cccs2)N2CCOCC2)cc1 (stereo unspecified)	-1	62*	.	0	1	2
Cc1nnc(SC(C)C(=O)Nc2sc3c(c2C#N)CCCC3)[nH]c1=O (stereo unspecified)	-1	8	53*	4	-4	-23
COc1ccc(C)cc1NC(=O)CSCc1ccccc1C	-9	16	0	3	6	-22
CO[C@@H]1CN(C)C(=O)c2ccc(NS(=O)(=O)c3cn(C)cn3)cc2OC[C@H](C)N(CCC(F)(F)F)C[C@H]1C	5	.	.	-6	.	2
CCc1cc2c(nc1CC)CCCN2S(=O)(=O)c1ccc(OC)cc1	-6	27	.	0	.	-43
C[C@@H]1CN([C@H](C)CO)C(=O)c2cc(N(C)C)ccc2O[C@@H](C)CCCCO[C@@H]1CN(C)C(=O)Nc1ccc(F)cc1	.	5[16.7 µM]	.	8	1[16.7 µM]	-1
COc1ccc(CN(C)C[C@H]2OCCCC[C@H](C)Oc3ccc(NS(=O)(=O)c4ccc(C)cc4)cc3C(=O)N([C@H](C)CO)C[C@H]2C)cc1	.	-12[16.7 µM]	.	-24	-2[16.7 µM]	-8
CC1N(C)c2cc(NC(=O)c3ccco3)ccc2C1(C)C (stereo unspecified)	.	.	-4	180*	.	-42
CCC(=O)N1N=C(c2ccc(C)cc2)CC1c1ccco1 (stereo unspecified)	-3	3	6	5	.	-16
COc1ccc(C)cc1-n1c(=O)c2ccccc2c2ccccc2c1=O	1	0	6	-1	.	-26*
CC(C)NC(=O)Nc1cccc2c1O[C@@H](CN(C)C(=O)Nc1ccc3c(c1)OCO3)[C@H](C)CN([C@H](C)CO)C2=O	.	.	.	10	0[16.7 µM]	2
CC(C)NC(=O)Nc1ccc2c(c1)C(=O)N([C@@H](C)CO)C[C@H](C)[C@H](CN(C)Cc1ccccc1)O2	.	-3[16.7 µM]	.	9	-4[16.7 µM]	4
Cc1cc(C)cc(NC(=S)N2CCN(C(=O)c3ccco3)CC2)c1	.	16	-9	-8	-8	8
CCCCn1c(NC(=O)c2ccco2)c(S(=O)(=O)c2ccc(C)cc2)c2nc3ccccc3nc21	-4	15	-3	-9	.	-11
C[C@@H]1CN([C@@H](C)CO)C(=O)c2cccc(NC(=O)c3ccc(-c4nccs4)cc3)c2O[C@H]1CN(C)CC1CC1	-3	57*[16.7 µM]	.	8	-2[16.7 µM]	-5
Cc1nc(NC(=S)Nc2ccccc2)sc1C	-6	-46	-1	1	.	-27*
O=C(CN1C(=O)c2ccccc2S1(=O)=O)c1ccc2c(c1)OCCCO2	-1	91*	-4	-6	1	-8
CC1CC(=O)N(c2ccc(NCCc3ccccc3)c([N+](=O)[O-])c2)C1=O (stereo unspecified)	-17	17	-14	1	-13	5
SMILES	FN deposition inh	Env fusion inh	Vif imaging	S100A4 inh HTS	miR-122 sensor	Ecoli rRNA inh
Cc1ccc(C(=O)NCCSC2CCCCC2)cc1S(=O)(=O)Nc1ccccc1	.	.	-4	10	100*	-20
c1ccc(CCn2cccc2)nc1	.	59*	15	9	-8	13
COc1ccc(-c2cn3c(C)c(C(=O)Nc4cccc(C)n4)sc3n2)cc1	.	.	-10	-2	0	-30*
CCc1nc2ccccc2c(C(=O)OCC(=O)NC2CC2)c1C	-1	4	-3	-16	5	8
Cc1cc(=O)oc2cc(NS(=O)(=O)c3ccc(F)cc3)ccc12	5	-38	-9	-6	-5	-22*
CC(=O)c1cccc(NC(=O)c2ccc(N(C)S(=O)(=O)c3ccc(C)cc3)cc2)c1	-1	4	-11	-5	0	-24*
C[C@H]1CCCCO[C@H](CN(C)C(=O)Nc2ccc(C(F)(F)F)cc2)[C@@H](C)CN([C@@H](C)CO)C(=O)c2cc(NC(=O)Nc3ccc(C(F)(F)F)cc3)ccc2O1	-8	45[16.7 µM]	.	.	-5[16.7 µM]	0
CCOC(=O)c1nnn(-c2ccc(OC)cc2)c1N	32*	-69	-2	.	-2	.
CCNC(=O)C[C@H]1CC[C@H]2[C@@H](COc3ccc(NC(=O)Nc4c(C)noc4C)cc3C(=O)N2C)O1	1	15[16.7 µM]	.	1	-1[16.7 µM]	5
CO[C@H]1CN(C)C(=O)c2cc(NC(C)=O)ccc2OC[C@H](C)N(C(=O)C2CCCCC2)C[C@@H]1C	-8	.	.	8	.	-1
CSc1ccc(S(=O)(=O)NC2CCCCCC2)cc1	.	.	-4	.	103*	.

High-throughput results deposited in PubChem by Broad Institute.
